Data reported in publication PMC7115421 (European Journal of Medicinal Chemistry, 2009).

Tests used:
[1] = test system: MDA-MB468 breast cancer cell line; assay: SRB cytotoxicity assay, MDA-MB468; assay type: cell-based; conditions: Homo sapiens
Procedure, shortened: (§1)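 Cells grown in RPMI 1640 with 10% FBS and 2 mM L-glutamine at 37 °C, 5% CO2. 5000–10,000 cells/well seeded 24 h before dosing. Seven concentrations from 2–10-fold serial dilutions; medium with matched DMSO as control. After 48 h: TCA fixation (60 min, 4 °C), 0.4% SRB, Tris solubilisation, absorbance 515–564 nm. Growth = (Ti−Tz)/(C−Tz)×100. GI50 from variable-slope sigmoidal fit; triplicates, ≥3 experiments.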

[2] = test system: MDA-MB231 breast cancer cell line; assay: SRB cytotoxicity assay, MDA-MB231; assay type: cell-based; conditions: Homo sapiens
Procedure, shortened: as §1

[3] = test system: MCF7 breast cancer cell line; assay: SRB cytotoxicity assay, MCF7; assay type: cell-based, human
Procedure, shortened: as §1

[4] = test system: 184B5 immortalized breast cell line; assay: SRB cytotoxicity assay, 184B5 non-cancer cells; assay type: cell-based, human; conditions: for killing of 184B5 non-cancer cells (in words): combined with constant amount of Akt inhibitors 7–10 (0.04, 0.4, 3.5, 0.5 μM)
[5] = test system: MDA-MB468, MDA-MB231 and MCF7 breast cancer cell lines; assay: SRB cytotoxicity assay, three breast cancer cell lines together; assay type: cell-based, human; conditions: for sensitization of cell killing by PI3K-Akt inhibitors (in words): in combination with GI20 doses of PI3K-Akt inhibitors, three breast cancer cell lines
Procedure, shortened: (§2)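 Cells plated at 5000–10,000/well and held 24 h at 37 °C, 5% CO2; time-zero wells TCA-fixed. Test compound from DMSO stock, seven concentrations (2–10-fold dilutions), 48 h; DMSO-matched medium control. Cold TCA fixation (10% final), 60 min, 4 °C; 0.4% SRB stain; Tris base solubilisation; A515–564 nm. Growth % = (Ti−Tz)/(C−Tz)×100; GI values from variable-slope sigmoidal fit; triplicates, ≥3 independent experiments.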

[6] = test system: MDA-MB468, MDA-MB231, MCF7 and 184B5; assay: SRB cytotoxicity assay, all four cell lines together; assay type: cell-based, human; conditions: for cytotoxicity (in words) on the four cell lines: PI3K-Akt inhibitor alone; for average GI20 values on the four cell lines: average over MDA-MB468, MDA-MB231, MCF7, 184B5
Procedure, shortened: as §2

## CCN(CC)CCCC(C)Nc1ccnc2cc(Cl)ccc12 (centres unmarked) [Compound 1, Chloroquine diphosphate]
[1]; MDA-MB-468
  IC50: 28.6 µM
[1]; MDA-MB-468, 48 h
  GI50: 28.6 ± 1.25 µM
[2]; MDA-MB-231
  IC50: 22.5 µM
[2]; MDA-MB-231, 48 h
  GI50: 22.5 ± 1.44 µM
[3]; Homo sapiens, MCF7
  IC50: 38.4 µM
[3]; Homo sapiens, MCF7, 48 h
  GI50: 38.4 ± 1.2 µM
[4]; Homo sapiens, 184B5
  IC50: 76.1 µM
[5]; Homo sapiens, read-out: GI50 on the cancer cell lines (range)
  GI50: 22.5 to 38.4 µM

## CCCCNc1ccnc2cc(Cl)ccc12 [Compound 2, Butyl-(7-chloro-quinolin-4-yl)-amine]
[4]
  killing of 184B5 non-cancer cells (in words): effectively killed
[5]
  sensitization of cell killing by PI3K-Akt inhibitors (in words): generally not effective sensitizers

## CCCCNc1ccnc2cc(F)ccc12 [Compound 3, Butyl-(7-fluoro-quinolin-4-yl)-amine]
[4]
  killing of 184B5 non-cancer cells (in words): effectively killed
[5]
  sensitization of cell killing by PI3K-Akt inhibitors (in words): generally not effective sensitizers

## CN(C)CCNc1ccnc2cc(Cl)ccc12 [Compound 4, N′-(7-Chloro-quinolin-4-yl)-N,N-dimethyl-ethane-1,2-diamine]
[5]
  sensitization of cell killing by PI3K-Akt inhibitors (in words): substantial enhancement of cell killing

## CN(C)CCNc1ccnc2cc(F)ccc12 [Compound 5, N′-(7-Fluoro-quinolin-4-yl)-N,N-dimethyl-ethane-1,2-diamine]
[5]
  sensitization of cell killing by PI3K-Akt inhibitors (in words): substantial enhancement of cell killing

## COc1ccc2c(NCCN(C)C)ccnc2c1 [Compound 6, N′-(7-Methoxy-quinolin-4-yl)-N,N-dimethyl-ethane-1,2-diamine]
[5]
  sensitization of cell killing by PI3K-Akt inhibitors (in words): not very effective

## CC[n+]1c(C=CN(C)c2ccccc2)n(-c2ccccc2)c2ccc(-c3nc4ccccc4s3)cc21.[I-] [Compound 7, 6-Benzothiazol-2-yl-1-ethyl-2-[2-(methyl-phenyl-amino)-vinyl]-3-phenyl-3H-benzoimidazol-1-ium Iodide]
[6]
  cytotoxicity (in words) on the four cell lines: the most cytotoxic
  average GI20 values on the four cell lines: 0.04 µM

## O=c1[nH]c2ccccc2n1C1CCN(Cc2ccc(-c3nc4cc5nc[nH]c5cc4nc3-c3ccccc3)cc2)CC1 [Compound 8, 1-{1-[4-(7-Phenyl-1H-imidazo[4,5-g]quinoxalin-6-yl)-benzyl]-piperidin-4-yl}-1,3-dihydro-benzoimidazol-2-one]
[3]; PI3K-Akt inhibitor alone, not other cells examined
  cell killing (in words) of MCF7: killed MCF7 cells effectively

## CCN(CC)CCCCN1c2ccccc2OC2C=CC(Cl)=CC21.Cl (centres unmarked) [Compound 9, [4-(2-chloro-4a,10a-dihydro-phenoxazin-10-yl)-butyl]-diethyl-amine hydrochloride]
[6]
  cytotoxicity (in words) on the four cell lines: only week cytotoxicity

## O=c1cc(N2CCOCC2)oc2c(-c3ccccc3)cccc12 [Compound 10, 2-Morpholin-4-yl-8-phenyl-chromen-4-one]
[6]
  average GI20 values on the four cell lines: 0.52 µM
